From PubChem BioAssay AID588754 (Broad Institute, 2011)
Active and inactive are the calls of the source.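 How the source made its calls: active means fitted curve shows reduced dye-labelled HDL uptake, half-maximal concentration at most ten times top dose; inconclusive means flat curve with 30 to 70% inhibition, or unreliable fit; inactive means the rest.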

What follows are compounds tested against Scavenger receptor class B member 1 (Mus musculus) (UniProt Q61009) (assay: inhibition of HDL lipid transfer via mSR-BI – ldlA[mSR-BI] CHO cells, powder samples, set 5, dose response (AID 588754)). Details: DiI-HDL uptake fluorescence, 3 h.
Sequence of Scavenger receptor class B member 1 (Mus musculus) (Q61009 whole entry, looked up): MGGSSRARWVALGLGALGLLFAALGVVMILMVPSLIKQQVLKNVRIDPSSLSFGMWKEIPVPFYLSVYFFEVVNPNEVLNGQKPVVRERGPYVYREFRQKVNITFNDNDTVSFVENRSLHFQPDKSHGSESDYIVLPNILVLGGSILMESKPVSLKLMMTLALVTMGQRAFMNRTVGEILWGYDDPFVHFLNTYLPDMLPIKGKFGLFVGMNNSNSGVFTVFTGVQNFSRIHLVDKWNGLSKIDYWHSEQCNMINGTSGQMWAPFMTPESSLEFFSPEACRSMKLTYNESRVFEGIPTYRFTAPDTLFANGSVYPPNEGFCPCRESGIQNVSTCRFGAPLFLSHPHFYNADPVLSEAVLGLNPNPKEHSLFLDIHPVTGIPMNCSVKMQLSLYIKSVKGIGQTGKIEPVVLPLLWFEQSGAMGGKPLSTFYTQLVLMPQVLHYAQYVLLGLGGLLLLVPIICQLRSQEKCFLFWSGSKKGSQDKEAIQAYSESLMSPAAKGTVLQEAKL
Method in brief: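 Detection: bottom-read DiI fluorescence after washing, ex 550/em 595 nm; Assay system: LDL receptor-deficient CHO ldlA cells overexpressing murine SR-BI; Medium: Ham's F12 with fatty acid-free BSA and HEPES; Schedule: 3 h exposure to compound plus DiI-HDL at 37 °C; Also added: DiI-labeled HDL at 10 µg/mL final.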

| SMILES | AC50 |
| --- | --- |
| CCC(=O)N1CCc2cc(-c3csc(NC(=O)c4ccc(F)c(OC)c4)n3)ccc21 | 25.8 nM |
| COc1cc(OC)cc(C(=O)Nc2nc(-c3ccc4c(c3)CCN4C(=O)CN(C)C)cs2)c1 | 19.5 nM |
| C[C@H](C(=O)NC1CCCC1)N(C(=O)Cn1nnc(-c2ccc3c(c2)OCO3)n1)C1CCCCC1 | 18.9 nM |
| Cc1ccc2oc(-c3cccc(NC(=O)c4cc(-n5cnnc5)ccc4Cl)c3)nc2c1 | 3620 nM |
| CC(=O)N1CCc2cc(-c3nc(NC(=O)c4cccc(OC(F)(F)F)c4)sc3C)ccc21 | 26 nM |
| COC(=O)N1CCc2cc(-c3csc(NC(=O)c4cc(OC)cc(OC)c4)n3)ccc21 | 39 nM |
| CCC(=O)N1CC(C)(C)c2cc(-c3csc(NC(=O)c4cc(OC)cc(OC)c4)n3)ccc21 | 10.3 nM |
| CCC(=O)N1CC(C)(C)c2cc(-c3csc(NC(=O)c4ccco4)n3)ccc21 | 20.3 nM |
| O=C(Nc1nc(-c2ccc3c(c2)CCN3)cs1)c1ccco1 | 21.1 nM |
| CCC(=O)N1CCc2cc(-c3csc(NCc4cc(OC)cc(OC)c4)n3)ccc21 | 372 nM |
| COc1ccc(-c2nnn(CC(=O)N(CC(=O)NC3CCCC3)C3CCCCC3)n2)cc1OC | 36.5 nM |
| O=C(CN(C(=O)Cn1nnc(-c2ccc3c(c2)OCO3)n1)C1CCCCC1)NC1CCCC1 | 60.2 nM |
| CCC(=O)n1ccc2cc(-c3csc(NC(=O)c4cc(OC)cc(OC)c4)n3)ccc21 | 89.3 nM |
| CCC(=O)N1CCc2cc(-c3csc(NC(=O)c4cccc(OC)c4)n3)ccc21 | 35 nM |
| CCC(=O)N1CCc2cc(-c3csc(NC(=O)c4cc(OC)cc(OC)c4)n3)ccc21 | 42.6 nM |
| CCC(=O)N1CCc2cc(-c3csc(NC(=O)c4cc5ccccc5o4)n3)ccc21 | 256 nM |

| SMILES | AC50 |
| --- | --- |
| COCC(=O)N1CCc2cc(-c3csc(NC(=O)c4cc(OC)cc(OC)c4)n3)ccc21 | 2.81 nM |
| COc1ccc(-c2nnn(CC(=O)N(CC(=O)N(C)C3CCCC3)C3CCCCC3)n2)cc1OC | 1610 nM |
| COc1ccc(-c2nnn(CC(=O)N(C3CCCCC3)C(C)C(=O)NC3CCCC3)n2)cc1OC (stereo not drawn) | 65.2 nM |
| CCC(=O)N1CCc2cc(-c3csc(NC(=O)c4cc(OC)c(OC)c(OC)c4)n3)ccc21 | 2.76 nM |
| COc1ccc(-c2nc(CC(=O)N(C3CCCCC3)C(C)C(=O)NC3CCCC3)co2)cc1OC (stereo not drawn) | 148 nM |
| COc1ccc(-c2nnn(CC(=O)N(CC(=O)N3CCCCC3)C3CCCCC3)n2)cc1OC | 9200 nM |
| COc1cc(OC)cc(C(=O)Nc2nc(-c3ccc4c(c3)CCN4C(=O)OC(C)(C)C)cs2)c1 | 0.909 nM |
| CCCCCCC1CCC/C1=N\NC(N)=S (stereo not drawn) | 16.6 nM |
| CCC(=O)N1CCc2cc(-c3csc(NC(=O)c4cccc(OC(F)(F)F)c4)n3)ccc21 | 266 nM |
| C[C@@H](C(=O)NC1CCCC1)N(C(=O)Cn1nnc(-c2ccc3c(c2)OCO3)n1)C1CCCCC1 | 2270 nM |
| CC(C(=O)NC1CCCC1)N(C(=O)Cn1nnc(-c2ccc3c(c2)OCO3)n1)C1CCCCC1 (stereo not drawn) | 49.9 nM |
| COc1ccc(-c2cc(CC(=O)N(C3CCCCC3)C(C)C(=O)NC3CCCC3)no2)cc1OC (stereo not drawn) | 29.4 nM |
| CCNC(=O)N1CCc2cc(-c3csc(NC(=O)c4cc(OC)cc(OC)c4)n3)ccc21 | 2.28 nM |
| C[C@@H]1CN([C@H](C)CO)C(=O)c2cc(NC(=O)Cc3cn(C)c4ccccc34)ccc2O[C@H]1CN(C)S(=O)(=O)c1ccc(Cl)cc1 | 5.98 nM |
| COc1cc(OC)cc(C(=O)Nc2nc(-c3ccc4c(c3)CCN4C(C)=O)cs2)c1 | 207 nM |
| CCC(=O)Nc1ccc(-c2csc(NC(=O)c3cccc(OC)c3)n2)cc1 | 110 nM |

Same assay, conditions: DiI-HDL uptake fluorescence, 3 h, at 35 µM (top of the series)

| SMILES | activity change, negative = inhibition |
| --- | --- |
| COc1c(NC(=O)C(=O)c2ccc(OCCN3CCOCC3)c3ccccc23)cc(C(C)(C)C)cc1NS(C)(=O)=O | inactive |
